Assays:
[1] = molecular target: Muscarinic acetylcholine receptor M3 (Cavia porcellus) (UniProt Q8VH26); test: Antagonist activity against Muscarinic acetylcholine receptor M3 of isolated Guinea Pig Longitudinal ileum; type: functional, tissue-based
In short: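 Guinea pig terminal ileum longitudinal muscle (2 cm segments) in PSS, with tension recorded isotonically. After ≥30 min equilibration, APE curves (0.01-0.5 µM) were run at 30 min intervals, the second serving as control. A new curve followed 60 min antagonist incubation, with the antagonist at a single 5 µM concentration in triplicate. EC50 was estimated graphically, with untreated parallel tissues as controls.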

[2] = molecular target: Acetylcholine receptor (Torpedo californica) (UniProt P02710+P02712+P02718+P02714); test: Antagonist activity against Nicotinic acetylcholine receptor (nAChR) of isolated Torpedo; type: functional
In short: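 Ethidium fluorescence displacement used nAChR-rich membranes from frozen Torpedo californica electric organ (1 µM receptor) with ethidium 7 µM and carbachol 1 mM in 50 mM NaPi, pH 7.4. Competing ligand was added stepwise, with excitation at 480 nm and emission read at 540-740 nm. Kapp was derived by a logarithmic formula (Herz et al.).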

[3] = Antagonist activity against Nicotinic acetylcholine receptor (nAChR) of isolated Frog rectus Abdominis Muscle; type: functional, tissue-based; conditions: Amphibia
[4] = system: Muscarinic acetylcholine receptor M2 (Cavia porcellus); test: Antagonist activity against Muscarinic acetylcholine receptor M2 of isolated Guinea Pig Left artium
Acetylcholinesterase = Acetylcholinesterase (Homo sapiens, UniProt P22303); test: Inhibitory activity on Acetylcholinesterase (AChE) from human erythrocytes
[5] = molecular target: T1, Acetylcholine receptor subunit delta (Torpedo californica) (UniProt P02718); conditions: fish
T1 sequence (whole entry): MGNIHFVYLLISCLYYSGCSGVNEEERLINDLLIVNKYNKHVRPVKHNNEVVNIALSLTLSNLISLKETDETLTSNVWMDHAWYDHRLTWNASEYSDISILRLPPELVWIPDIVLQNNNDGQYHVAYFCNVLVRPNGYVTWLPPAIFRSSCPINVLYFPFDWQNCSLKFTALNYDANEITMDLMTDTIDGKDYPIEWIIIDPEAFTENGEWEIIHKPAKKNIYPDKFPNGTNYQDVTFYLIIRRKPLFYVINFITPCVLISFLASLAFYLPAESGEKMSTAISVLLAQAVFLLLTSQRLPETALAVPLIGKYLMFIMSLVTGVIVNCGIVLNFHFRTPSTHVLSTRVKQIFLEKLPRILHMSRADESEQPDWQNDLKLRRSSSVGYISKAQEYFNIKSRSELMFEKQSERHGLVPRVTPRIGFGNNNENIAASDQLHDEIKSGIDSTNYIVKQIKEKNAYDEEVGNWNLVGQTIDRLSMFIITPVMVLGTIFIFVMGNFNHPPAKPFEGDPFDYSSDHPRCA

Chain of Acetylcholinesterase (P22303 whole entry): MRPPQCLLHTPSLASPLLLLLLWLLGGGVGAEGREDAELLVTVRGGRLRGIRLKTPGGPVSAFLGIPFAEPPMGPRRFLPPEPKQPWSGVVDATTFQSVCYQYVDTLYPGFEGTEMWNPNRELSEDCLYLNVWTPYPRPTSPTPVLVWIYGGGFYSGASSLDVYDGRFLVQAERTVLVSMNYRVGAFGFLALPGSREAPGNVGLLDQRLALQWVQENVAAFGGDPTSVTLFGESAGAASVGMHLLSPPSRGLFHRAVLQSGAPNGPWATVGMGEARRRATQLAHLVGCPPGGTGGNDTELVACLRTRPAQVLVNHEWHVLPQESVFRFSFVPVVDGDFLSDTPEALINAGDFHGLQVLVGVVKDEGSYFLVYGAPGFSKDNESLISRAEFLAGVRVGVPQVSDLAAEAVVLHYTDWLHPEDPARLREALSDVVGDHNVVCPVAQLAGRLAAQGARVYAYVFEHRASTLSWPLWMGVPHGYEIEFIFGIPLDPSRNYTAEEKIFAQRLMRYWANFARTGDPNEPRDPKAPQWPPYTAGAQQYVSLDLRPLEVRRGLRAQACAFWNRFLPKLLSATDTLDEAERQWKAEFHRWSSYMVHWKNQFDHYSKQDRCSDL
Chain of Muscarinic acetylcholine receptor M3 (Cavia porcellus) (Q8VH26 1-587): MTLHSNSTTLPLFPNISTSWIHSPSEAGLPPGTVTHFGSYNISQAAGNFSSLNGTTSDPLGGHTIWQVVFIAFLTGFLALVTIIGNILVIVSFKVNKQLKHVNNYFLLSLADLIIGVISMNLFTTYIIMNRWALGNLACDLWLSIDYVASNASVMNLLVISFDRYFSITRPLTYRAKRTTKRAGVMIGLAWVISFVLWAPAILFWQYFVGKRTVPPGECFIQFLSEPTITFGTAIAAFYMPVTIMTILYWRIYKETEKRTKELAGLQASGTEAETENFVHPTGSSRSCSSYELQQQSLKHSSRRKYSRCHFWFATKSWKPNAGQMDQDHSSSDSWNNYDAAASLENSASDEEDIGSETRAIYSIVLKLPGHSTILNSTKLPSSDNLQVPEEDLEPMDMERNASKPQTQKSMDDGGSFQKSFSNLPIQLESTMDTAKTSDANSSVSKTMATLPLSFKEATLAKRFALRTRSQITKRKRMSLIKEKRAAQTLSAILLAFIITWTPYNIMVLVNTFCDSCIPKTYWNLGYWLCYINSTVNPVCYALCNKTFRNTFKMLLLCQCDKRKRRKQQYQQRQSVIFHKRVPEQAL

Compound	pKB [1]	pKapp [2]	IC50 [3]	pKB [4]	IC50 (Acetylcholinesterase)	pKapp [5]
COc1ccccc1CN1CCCCCCN(C)CCCCCCCCN(C)CCCCCCN(Cc2ccccc2OC)Cc2ccc(cc2)Cc2ccc(cc2)C1	< 5	6.21	229 nM	< 5		
COc1ccccc1CNCCCCCCNCc1ccc(-c2ccc(-c3ccc(CNCCCCCCNCc4ccccc4OC)cc3)cc2)cc1	< 5	6.35	501 nM	< 5		
COc1ccccc1CNCCCCCCNCCCCCCCCCCCCNCCCCCCNCc1ccccc1OC	5.98	5.66		7.35		
COc1ccccc1CN1CCCCCCCCN(Cc2ccccc2OC)C(=O)CCCCCNCc2ccc(cc2)-c2ccc(cc2)CNCCCCCC1=O	< 5	6.64	589 nM	< 5	3390 nM	
CN1CCCCCCCCN(C)CCCCCCNCc2ccc(cc2)-c2ccc(cc2)CNCCCCCC1		< 4	4270 nM			
COc1ccccc1CNCCCCCCNCCCCCCCCNCCCCCCNCc1ccccc1OC [METHOCTRAMINE]	6.14	6.21	1170 nM			
COc1ccccc1CN1CCCCCCCCN(Cc2ccccc2OC)CCCCCCNCc2ccc(cc2)CNCCCCCC1			324 nM			6.01
COc1ccccc1CN(C)CCCCCC(=O)N(C)CCCCCCCCN(C)C(=O)CCCCCN(C)Cc1ccccc1OC	5.55	4.99		6.39		
COc1ccccc1CN(CCCCCCN)CCCCCCCCN(CCCCCCN)Cc1ccccc1OC			331 nM			6.4
COc1ccccc1CN1CCCCCC(=O)N(C)CCCCCCCCN(C)C(=O)CCCCCN(Cc2ccccc2OC)Cc2ccc(cc2)-c2ccc(cc2)C1		5.1	525 nM		53700 nM	
COc1ccccc1CN1CCCCCCCCN(Cc2ccccc2OC)CCCCCCNCc2ccc(cc2)Cc2ccc(cc2)CNCCCCCC1	< 5	6.26	191 nM			
COc1ccccc1CN(CCCCCCCCN(Cc1ccccc1OC)C(=O)CCCCCN)C(=O)CCCCCN		6.46	158 nM		33100 nM	
COc1ccccc1CN1CCCCCCN(C)CCCCCCCCN(C)CCCCCCN(Cc2ccccc2OC)Cc2ccc(cc2)C1		6.43	3470 nM			
COc1ccccc1CN1CCCCCCCCN(Cc2ccccc2OC)C(=O)CCCCCNCc2ccc(cc2)CNCCCCCC1=O	< 5	6.47	170 nM	< 5	1410 nM	
COc1ccccc1CN1CCCCCCN(C)CCCCCCCCN(C)CCCCCCN(Cc2ccccc2OC)Cc2ccc(cc2)-c2ccc(cc2)C1		6.35	447 nM			
COc1ccccc1CN1CCCCCCCCN(Cc2ccccc2OC)CCCCCCNCc2ccc(cc2)-c2ccc(cc2)CNCCCCCC1			1200 nM			5.48
